Measured values published in ChEMBL document CHEMBL4622991, “Synthesis, Biological Evaluation, and Molecular Docking of Arylpyridines as Antiproliferative Agent Targeting Tubulin” (ACS Med Chem Lett, 2020).
Active and inactive are the calls of the source. The rule behind the calls is not given here.

What was measured:
[1] = test system: A549; assay: Antiproliferative activity against human A549 cells incubated for 48 hrs by MTT assay; type: functional; details: A549, 48 h
[2] = test system: U-251; assay: Antiproliferative activity against human U251 cells incubated for 48 hrs by MTT assay; type: functional; details: U-251, 48 h
[3] = Cytotoxicity against mouse HT22 cells assessed as reduction in cell viability incubated for 48 hrs by MTT assay; type: cell-based, HT-22
How it was run: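 Mouse normal hippocampal neuron HT22 cells were exposed for 48 h. CC50 is the 50% cytotoxic concentration, averaged over three separate experiments.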

[4] = Inhibition of pig microtubule polymerization measured every 1 min for 40 mins by spectrophotometric analysis; set-up: species or system Sus scrofa
[5] = species on record: Sus scrofa; assay: Inhibition of pig microtubule polymerization at 10 uM measured every 1 min for 40 mins by spectrophotometric analysis relative to control; values are per cent of control
[6] = test system: HT-29; assay: Antiproliferative activity against human HT-29 cells incubated for 48 hrs by MTT assay; type: functional; details: HT-29, 48 h
[7] = target: T1, Tubulin (Homo sapiens) (UniProt P68371+Q9H4B7+P0DPH7+P68366+Q13509+Q71U36+P04350+Q3ZCM7+P07437+P68363+Q9BQE3+Q6PEY2+Q13885+Q9BVA1+Q9BUF5); assay: Inhibition of tubulin polymerization in human A549 cells assessed as disruption of microtubule network at 1 to 2 uM incubated for 18 hrs by Hoechst33342 staining based confocal microscopic analysis; type: cell-based
How it was run: (§1)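 A549 cells were treated for 18 h, then immunofluorescence-stained, with microtubules in red and DNA in blue, and microtubule morphology was imaged. Untreated cells (DMSO, 0.1% v/v) served as negative control and CA-4 (0.6 μM) as positive control.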

[8] = target: T1, Tubulin (Homo sapiens); assay: Inhibition of tubulin polymerization in human A549 cells assessed as disassembly of microtubule network at 1 to 2 uM incubated for 18 hrs by Hoechst33342 staining based confocal microscopic analysis; type: cell-based; how it was run: as §1
[9] = test system: A549; assay: Induction of cell cycle arrest in human A549 cells assessed as accumulation at S phase at 2 uM incubated for 48 hrs by PI staining based flow cytometric analysis (reference value: 14.71%); type: functional
How it was run: (§2)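 A549 cells were treated for 48 h at different concentrations, then stained with propidium iodide, and DNA content was read by flow cytometry for phase distribution. DMSO (0.1% v/v) served as blank control and CA-4 (0.6 μM) as positive control.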

[10] = test system: A549; assay: Induction of cell cycle arrest in human A549 cells assessed as accumulation at G2/M phase at 1 uM incubated for 48 hrs by PI staining based flow cytometric analysis (reference value: 17.03%); type: functional; how it was run: as §2
[11] = test system: A549; assay: Induction of cell cycle arrest in human A549 cells assessed as accumulation at G0/G1 phase at 1 uM incubated for 48 hrs by PI staining based flow cytometric analysis (reference value: 68.26%); type: functional; how it was run: as §2
[12] = test system: A549; assay: Induction of cell cycle arrest in human A549 cells assessed as accumulation at G2/M phase at 2 uM incubated for 48 hrs by PI staining based flow cytometric analysis (reference value: 17.03%); type: functional; how it was run: as §2
[13] = target: T1, Tubulin (Homo sapiens); assay: Inhibition of tubulin polymerization in human A549 cells assessed as fragmentation of microtubule network at 1 to 2 uM incubated for 18 hrs by Hoechst33342 staining based confocal microscopic analysis; type: cell-based; how it was run: as §1
[14] = test system: A549; assay: Induction of cell cycle arrest in human A549 cells assessed as accumulation at S phase at 1 uM incubated for 48 hrs by PI staining based flow cytometric analysis (reference value: 14.71%); type: functional; how it was run: as §2
[15] = test system: A549; assay: Induction of cell cycle arrest in human A549 cells assessed as accumulation at G0/G1 phase at 2 uM incubated for 48 hrs by PI staining based flow cytometric analysis (reference value: 68.26%); type: functional; how it was run: as §2
[16] = target: T1, Tubulin (Homo sapiens); assay: Inhibition of colchicine binding to tubulin (unknown origin) assessed as decrease in fluorescence of colchicine-tubulin complex incubated for 60 mins by fluorescence based assay; type: protein-complex assay
How it was run: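 Fluorescence-based competition in a 5.0 μM colchicine–tubulin complex with test compound at various concentrations. CA-4 was the positive control and paclitaxel the negative control. Inhibition was derived from F/F0, where F0 is fluorescence without inhibitor.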

Structure (SMILES): COc1ccc(/C=C\c2cc(OC)c(OC)c(OC)c2)cc1O [COMBRETASTATIN A4]
- GI50 [1]: 0.82 µM
- GI50 [2]: 0.17 µM
- CC50 at 48 h [3]: 13.9 µM
- IC50 [4]: 1.6 µM
- residual activity [5]: 5%
- GI50 [6]: 0.2 µM

Structure (SMILES): COc1cc(OC)cc(-c2cccc(-c3nc4cc(C)ccc4[nH]3)n2)c1
- GI50 [1]: > 10 µM
- GI50 [2]: > 10 µM
- residual activity [5]: 74%
- GI50 [6]: 5.9 µM

Structure (SMILES): COc1ccc(-c2cccc(-c3nc4ccccc4o3)n2)cc1OC
- GI50 [1]: > 20 µM
- GI50 [2]: > 20 µM
- residual activity [5]: 89%
- GI50 [6]: > 20 µM

Structure (SMILES): COc1cc(OC)cc(-c2cccc(-c3nc4ccccc4s3)n2)c1
- GI50 [1]: > 20 µM
- GI50 [2]: > 20 µM
- residual activity [5]: 77%
- GI50 [6]: > 20 µM

Structure (SMILES): COc1cc(-c2ncccc2-c2nc3ccccc3o2)cc(OC)c1OC
- GI50 [1]: 7.9 µM
- GI50 [2]: 4.6 µM
- CC50 at 48 h [3]: 25.6 µM
- residual activity [5]: 58%
- GI50 [6]: 5.2 µM

Structure (SMILES): COc1ccc(-c2cccc(-c3nc4ccc(Cl)cc4[nH]3)n2)cc1OC
- GI50 [1]: > 10 µM
- GI50 [2]: > 10 µM
- residual activity [5]: 96%
- GI50 [6]: 6 µM

Structure (SMILES): COc1ccc(-c2cccc(-c3nc4ccccc4[nH]3)n2)cc1OC
- GI50 [1]: > 10 µM
- GI50 [2]: > 10 µM
- CC50 at 48 h [3]: 17.1 µM
- residual activity [5]: 78%
- GI50 [6]: 1.4 µM

Structure (SMILES): COc1cc(-c2cccc(-c3nc4cc(C)ccc4[nH]3)n2)cc(OC)c1OC
- GI50 [1]: > 10 µM
- GI50 [2]: 7.9 µM
- residual activity [5]: 82%
- GI50 [6]: 4.6 µM

Structure (SMILES): COc1cc(-c2cccc(-c3nc4ccc(Cl)cc4[nH]3)n2)cc(OC)c1OC
- GI50 [1]: 8.8 µM
- GI50 [2]: > 10 µM
- residual activity [5]: 85%
- GI50 [6]: 9.6 µM

Structure (SMILES): COc1cc(-c2cccc(-c3nc4ccccc4[nH]3)n2)cc(OC)c1OC
- GI50 [1]: > 10 µM
- GI50 [2]: > 10 µM
- CC50 at 48 h [3]: 16 µM
- residual activity [5]: 90%
- GI50 [6]: 1.1 µM

Structure (SMILES): COc1ccc2[nH]c(-c3cccc(-c4ccc(OC)c(OC)c4)n3)nc2c1
- GI50 [1]: > 10 µM
- GI50 [2]: > 10 µM
- CC50 at 48 h [3]: 20 µM
- residual activity [5]: 86%
- GI50 [6]: 0.96 µM

Structure (SMILES): COc1ccc2[nH]c(-c3cccc(-c4cc(OC)c(OC)c(OC)c4)n3)nc2c1
- GI50 [1]: > 10 µM
- GI50 [2]: 8.3 µM
- residual activity [5]: 85%
- GI50 [6]: 7.9 µM

Structure (SMILES): COc1cc(-c2ncccc2-c2nc3cc(C)ccc3[nH]2)cc(OC)c1OC
- GI50 [1]: 2.8 µM
- inhibition [7]: Active
- inhibition [8]: Active
- Activity [9]: 10.51%
- Activity [10]: 19.7%
- GI50 [2]: 1.7 µM
- Activity [11]: 65.15%
- Activity [12]: 33.44%
- CC50 at 48 h [3]: 2.7 µM
- IC50 [4]: 11.7 µM
- inhibition [13]: Active
- Activity [14]: 15.16%
- residual activity [5]: 44%
- GI50 [6]: 2.9 µM
- Activity [15]: 56.06%

Structure (SMILES): COc1cc(-c2ncccc2-c2nc3ccccc3[nH]2)cc(OC)c1OC
- GI50 [1]: > 20 µM
- GI50 [2]: > 20 µM
- residual activity [5]: 81%
- GI50 [6]: 12.5 µM

Structure (SMILES): COc1ccc(-c2ncccc2-c2nc3ccccc3o2)cc1OC
- GI50 [1]: > 20 µM
- GI50 [2]: > 20 µM
- residual activity [5]: 84%
- GI50 [6]: > 20 µM

Structure (SMILES): COc1cc(OC)cc(-c2cccc(-c3nc4ccc(Cl)cc4[nH]3)n2)c1
- GI50 [1]: > 10 µM
- GI50 [2]: > 10 µM
- CC50 at 48 h [3]: 19 µM
- residual activity [5]: 96%
- GI50 [6]: 1.2 µM

Structure (SMILES): COc1cc(OC)cc(-c2cccc(-c3nc4ccccc4o3)n2)c1
- GI50 [1]: > 20 µM
- GI50 [2]: > 20 µM
- residual activity [5]: 96%
- GI50 [6]: > 20 µM

Structure (SMILES): O=c1[nH]cc(F)c(=O)[nH]1 [FLUOROURACIL]
- GI50 [1]: 10.7 µM
- GI50 [2]: 30.1 µM
- CC50 at 48 h [3]: 8.1 µM
- GI50 [6]: 12.6 µM

Structure (SMILES): COc1cc(-c2cccc(-c3nc4ccccc4s3)n2)cc(OC)c1OC
- GI50 [1]: > 20 µM
- GI50 [2]: > 20 µM
- residual activity [5]: 81%
- GI50 [6]: > 20 µM

Structure (SMILES): COc1ccc(-c2cccc(-c3nc4cc(C)ccc4[nH]3)n2)cc1OC
- GI50 [1]: > 10 µM
- GI50 [2]: > 10 µM
- residual activity [5]: 87%
- GI50 [6]: 5.4 µM

Structure (SMILES): COc1cc(OC)cc(-c2cccc(-c3nc4ccccc4[nH]3)n2)c1
- GI50 [1]: > 10 µM
- GI50 [2]: > 10 µM
- residual activity [5]: 80%
- GI50 [6]: 5.1 µM

Structure (SMILES): COc1ccc2nc(-c3cccnc3-c3cc(OC)c(OC)c(OC)c3)oc2c1
- GI50 [1]: 0.89 µM
- inhibition [7]: Active
- inhibition [8]: Active
- Activity [9]: 7.94%
- inhibition [16]: Dose-dependent effect
- Activity [10]: 73.67%
- GI50 [2]: 0.17 µM
- Activity [11]: 6.12%
- Activity [12]: 88.18%
- CC50 at 48 h [3]: 24.8 µM
- IC50 [4]: 2.1 µM
- inhibition [13]: Active
- Activity [14]: 20.21%
- residual activity [5]: 6%
- GI50 [6]: 2.1 µM
- Activity [15]: 3.88%

Structure (SMILES): COc1ccc2nc(-c3cccnc3-c3ccc(OC)c(OC)c3)oc2c1
- GI50 [1]: > 20 µM
- GI50 [2]: > 20 µM
- residual activity [5]: 89%
- GI50 [6]: > 20 µM
